The values that follow come from ChEMBL document CHEMBL1909504, “New series of isoniazid hydrazones linked with electron-withdrawing substituents” (Eur J Med Chem, 2011).

Holding throughout (assay type): functional
The subject of assay [1] is Mycobacterium tuberculosis. As to the kind of experiment: Antimycobacterial activity against Mycobacterium tuberculosis CNTC My 331/88 ATCC 27294 after 14 days. As to conditions: CNTC My 331/88 ATCC 27294, 336 h. In a few lines: (§1)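 Sula semi-synthetic medium at 37 °C. Compounds were dissolved in DMSO (max. 5% DMSO in water) and added to the medium at 1000, 500, 250, 125, 62, 31, 16, 8, 4, 2 and 1 μmol L⁻¹. MIC was read after 7, 14 and 21 days of incubation at 37 °C. Strains came from the Czech National Collection of Type Cultures.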

Assay [2] concerns Mycobacterium tuberculosis. As to the kind of experiment: Antimycobacterial activity against Mycobacterium tuberculosis CNTC My 331/88 ATCC 27294 after 21 days. As to conditions: CNTC My 331/88 ATCC 27294, 504 h. In a few lines:
as §1

For assay [3], the system named is Mycobacterium avium. As to the kind of experiment: Antimycobacterial activity against Mycobacterium avium CNTC My 330/88 after 14 days. Conditions: CNTC My 330/88, 336 h. In a few lines:
as §1

In assay [4] the test system is Mycobacterium avium. As to the kind of experiment: Antimycobacterial activity against Mycobacterium avium CNTC My 330/88 after 21 days. Conditions: CNTC My 330/88, 504 h. In a few lines:
as §1

Assay [5] deals with Mycobacterium kansasii. As to the kind of experiment: Antimycobacterial activity against Mycobacterium kansasii CNTC My 335/80 after 7 days. As to conditions: 168 h. The gist of the method:
(§2)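 MIC in Sula semi-synthetic medium at 37 °C. M. kansasii 6509/96 is a clinical isolate; M. kansasii CNTC My 235/80 comes from the Czech national collection. Compounds were dissolved in DMSO (max. 5% DMSO in water) and tested at 1000, 500, 250, 125, 62, 31, 16, 8, 4, 2 and 1 μmol L⁻¹. MIC was read after 7, 14 and 21 days.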

Assay [6] concerns Mycobacterium kansasii. As to the kind of experiment: Antimycobacterial activity against Mycobacterium kansasii CNTC My 335/80 after 14 days. As to conditions: 336 h. In a few lines: as §2
Assay [7] relates to Mycobacterium kansasii. As to the kind of experiment: Antimycobacterial activity against Mycobacterium kansasii CNTC My 335/80 after 21 days. Conditions: 504 h. In a few lines:
as §2

Assay [8] relates to Mycobacterium kansasii. As to the kind of experiment: Antimycobacterial activity against Mycobacterium kansasii 6509/96 isolate after 7 days. As to conditions: 6509/96, 168 h. In a few lines: as §2
Assay [9] has as its system Mycobacterium kansasii. As to the kind of experiment: Antimycobacterial activity against Mycobacterium kansasii 6509/96 isolate after 14 days. Conditions: 6509/96, 336 h. The gist of the method:
as §2

Assay [10] deals with Mycobacterium kansasii. As to the kind of experiment: Antimycobacterial activity against Mycobacterium kansasii 6509/96 isolate after 21 days. Conditions: 6509/96, 504 h. In a few lines:
as §2

Molecules are shown by their SMILES. Converted amounts (≈) assume the structure as drawn. Where only a bound is given, the exact number is not on record here.

On to `O=C(N/N=C/Nc1ccc(C(F)(F)F)cc1)c1ccncc1`, for which the minimum inhibitory concentration (MIC) in assay [1] came to 2 µM (≈ 0.617 µg/mL); in assay [2] it was 2 µM (≈ 0.617 µg/mL); against Mycobacterium avium [3], 500 µM (≈ 154 µg/mL); against Mycobacterium avium [4], 1000 µM (≈ 308 µg/mL); against Mycobacterium kansasii [5], 250 µM (≈ 77.1 µg/mL); with Mycobacterium kansasii [6], 500 µM (≈ 154 µg/mL). Moreover, the MIC against Mycobacterium kansasii [7] worked out at 1000 µM (≈ 308 µg/mL); against Mycobacterium kansasii [8], 32 µM (≈ 9.86 µg/mL); with Mycobacterium kansasii [9], 32 µM (≈ 9.86 µg/mL); in the assay with Mycobacterium kansasii [10], 32 µM (≈ 9.86 µg/mL).

For `O=C(N/N=C/Nc1cccc(F)c1)c1ccncc1`, the minimal inhibitory concentration (MIC) in assay [1] is 1 µM (≈ 0.258 µg/mL); in [2], 1 µM (≈ 0.258 µg/mL); with Mycobacterium avium [3], 500 µM (≈ 129 µg/mL); with Mycobacterium avium [4], 1000 µM (≈ 258 µg/mL); with Mycobacterium kansasii [5] it was 125 µM (≈ 32.3 µg/mL); with Mycobacterium kansasii [6] it was 1000 µM (≈ 258 µg/mL). Besides, the minimum inhibitory concentration (MIC) in the assay with Mycobacterium kansasii [7] is greater than 1000 µM; with Mycobacterium kansasii [8], 16 µM (≈ 4.13 µg/mL); in the assay with Mycobacterium kansasii [9], 16 µM (≈ 4.13 µg/mL); against Mycobacterium kansasii [10], 16 µM (≈ 4.13 µg/mL).

`O=C(N/N=C/Nc1ccc(F)cc1)c1ccncc1`: the MIC in assay [1] worked out at 1 µM (≈ 0.258 µg/mL); in assay [2] it was 2 µM (≈ 0.517 µg/mL); against Mycobacterium avium [3], 250 µM (≈ 64.6 µg/mL); against Mycobacterium avium [4] it was 500 µM (≈ 129 µg/mL); in the assay with Mycobacterium kansasii [5], 250 µM (≈ 64.6 µg/mL); in the assay with Mycobacterium kansasii [6], 1000 µM (≈ 258 µg/mL). The minimal inhibitory concentration (MIC) is greater than 1000 µM against Mycobacterium kansasii [7], 8 µM (≈ 2.07 µg/mL) against Mycobacterium kansasii [8], 8 µM (≈ 2.07 µg/mL) against Mycobacterium kansasii [9] and 8 µM (≈ 2.07 µg/mL) in the assay with Mycobacterium kansasii [10].

Turning to `O=C(N/N=C/Nc1cccc(Cl)c1)c1ccncc1`, the MIC in assay [1] was 1 µM (≈ 0.275 µg/mL); in [2] it was 1 µM (≈ 0.275 µg/mL); with Mycobacterium avium [3], 500 µM (≈ 137 µg/mL); in the assay on Mycobacterium avium [4] it was 1000 µM (≈ 275 µg/mL); against Mycobacterium kansasii [5], 125 µM (≈ 34.3 µg/mL); in the assay on Mycobacterium kansasii [6] it was 500 µM (≈ 137 µg/mL). Also, the MIC against Mycobacterium kansasii [7] was found to be 500 µM (≈ 137 µg/mL); with Mycobacterium kansasii [8] it was 16 µM (≈ 4.4 µg/mL); against Mycobacterium kansasii [9] it was 16 µM (≈ 4.4 µg/mL); in the assay with Mycobacterium kansasii [10] it was 16 µM (≈ 4.4 µg/mL).

In the case of `O=C(N/N=C/Nc1cccc(Br)c1)c1ccncc1`, the minimal inhibitory concentration (MIC) worked out at 1 µM (≈ 0.319 µg/mL) in assay [1]; 1 µM (≈ 0.319 µg/mL) in assay [2]; 250 µM (≈ 79.8 µg/mL) against Mycobacterium avium [3]; 500 µM (≈ 160 µg/mL) with Mycobacterium avium [4]; 250 µM (≈ 79.8 µg/mL) against Mycobacterium kansasii [5]; 1000 µM (≈ 319 µg/mL) against Mycobacterium kansasii [6]. In addition, the minimal inhibitory concentration (MIC) against Mycobacterium kansasii [7] turned out to be 1000 µM (≈ 319 µg/mL); in the assay on Mycobacterium kansasii [8], 8 µM (≈ 2.55 µg/mL); with Mycobacterium kansasii [9] it was 8 µM (≈ 2.55 µg/mL); against Mycobacterium kansasii [10], 16 µM (≈ 5.11 µg/mL).

With `O=C(N/N=C/Nc1ccc(Cl)cc1O)c1ccncc1`, the minimal inhibitory concentration (MIC) in [1] is 2 µM (≈ 0.581 µg/mL); in [2], 4 µM (≈ 1.16 µg/mL); against Mycobacterium avium [3], 250 µM (≈ 72.7 µg/mL); against Mycobacterium avium [4], 500 µM (≈ 145 µg/mL); with Mycobacterium kansasii [5], 250 µM (≈ 72.7 µg/mL); against Mycobacterium kansasii [6] it was 500 µM (≈ 145 µg/mL). Further, the minimal inhibitory concentration (MIC) was 500 µM (≈ 145 µg/mL) against Mycobacterium kansasii [7], 16 µM (≈ 4.65 µg/mL) against Mycobacterium kansasii [8], 16 µM (≈ 4.65 µg/mL) against Mycobacterium kansasii [9] and 32 µM (≈ 9.3 µg/mL) with Mycobacterium kansasii [10].

Consider `O=C(N/N=C/Nc1ccc(Cl)c(Cl)c1)c1ccncc1`, for which the minimal inhibitory concentration (MIC) was determined as 1 µM (≈ 0.309 µg/mL) in [1]; 2 µM (≈ 0.618 µg/mL) in assay [2]; 250 µM (≈ 77.3 µg/mL) in the assay with Mycobacterium avium [3]; 250 µM (≈ 77.3 µg/mL) against Mycobacterium avium [4]; 250 µM (≈ 77.3 µg/mL) in the assay with Mycobacterium kansasii [5]; 500 µM (≈ 155 µg/mL) in the assay with Mycobacterium kansasii [6]. Moreover, the MIC against Mycobacterium kansasii [7] amounted to 500 µM (≈ 155 µg/mL); in the assay with Mycobacterium kansasii [8], 8 µM (≈ 2.47 µg/mL); in the assay on Mycobacterium kansasii [9], 16 µM (≈ 4.95 µg/mL); in the assay on Mycobacterium kansasii [10] it was 16 µM (≈ 4.95 µg/mL).

Turning to `O=C(N/N=C/Nc1ccc(F)c(F)c1)c1ccncc1`, the minimal inhibitory concentration (MIC) in assay [1] came out at 2 µM (≈ 0.552 µg/mL); in [2], 2 µM (≈ 0.552 µg/mL); against Mycobacterium avium [3], 250 µM (≈ 69.1 µg/mL); against Mycobacterium avium [4] it was 250 µM (≈ 69.1 µg/mL); in the assay on Mycobacterium kansasii [5], 250 µM (≈ 69.1 µg/mL); with Mycobacterium kansasii [6], 500 µM (≈ 138 µg/mL). Also, the MIC amounted to 1000 µM (≈ 276 µg/mL) against Mycobacterium kansasii [7], 8 µM (≈ 2.21 µg/mL) against Mycobacterium kansasii [8], 16 µM (≈ 4.42 µg/mL) in the assay with Mycobacterium kansasii [9] and 32 µM (≈ 8.84 µg/mL) in the assay on Mycobacterium kansasii [10].

As for `O=C(N/N=C/Nc1ccc(F)c(Cl)c1)c1ccncc1`, the minimum inhibitory concentration (MIC) in [1] came out at 1 µM (≈ 0.293 µg/mL); in assay [2], 2 µM (≈ 0.585 µg/mL); with Mycobacterium avium [3], 250 µM (≈ 73.2 µg/mL); against Mycobacterium avium [4] it was 500 µM (≈ 146 µg/mL); with Mycobacterium kansasii [5], 250 µM (≈ 73.2 µg/mL); in the assay with Mycobacterium kansasii [6] it was 1000 µM (≈ 293 µg/mL). The minimal inhibitory concentration (MIC) in the assay on Mycobacterium kansasii [7] is greater than 1000 µM; against Mycobacterium kansasii [8], 16 µM (≈ 4.68 µg/mL); against Mycobacterium kansasii [9], 16 µM (≈ 4.68 µg/mL); against Mycobacterium kansasii [10], 32 µM (≈ 9.37 µg/mL).

The MIC is the smallest concentration in the dilution series that meets the test's criterion for growth inhibition. A low value points to inhibition by little substance.
